Legend:
Assay type in all cases: functional
HL-60 [1] = assay: Antiproliferative activity against human HL60 cells after 72 hrs by SRB assay
Outline: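 HL60 human promyelocytic leukemia cells were seeded and grown for 24 h, then given compounds and cultured for another 72 h. Read-out was SRB, per the table footnote. GI50 was obtained by the Logit method from three or more independent experiments.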

A549 [2] = assay: Antiproliferative activity against human A549 cells after 72 hrs by MTT assay
Outline: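 A549 human lung adenocarcinoma epithelial cells were seeded and grown for 24 h, then exposed to compounds for a further 72 h. Proliferation was read by MTT, as assigned in the table footnote. GI50 was calculated by the Logit method from at least three independent experiments.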

A549 [3] = assay: Antiproliferative activity against human A549 cells at 10^-6 mol/L after 72 hrs by MTT assay; conditions: A549, 72 h
HL-60 [4] = assay: Antiproliferative activity against human HL60 cells at 10^-6 mol/L after 72 hrs by SRB assay; conditions: HL-60, 72 h
A549 [5] = assay: Antiproliferative activity against human A549 cells at 10^-8 mol/L after 72 hrs by MTT assay; conditions: A549, 72 h
HL-60 [6] = assay: Antiproliferative activity against human HL60 cells at 10^-8 mol/L after 72 hrs by SRB assay; conditions: HL-60, 72 h
HL-60 [7] = assay: Antiproliferative activity against human HL60 cells at 10^-7 mol/L after 72 hrs by SRB assay; conditions: HL-60, 72 h
A549 [8] = assay: Antiproliferative activity against human A549 cells at 10^-7 mol/L after 72 hrs by MTT assay; conditions: A549, 72 h

Row | GI50 (HL-60 [1]; Homo sapiens, HL-60, 72 h) [nM] | GI50 (A549 [2]; Homo sapiens, A549, 72 h) [nM] | Structure (SMILES) | other results
1 | < 1 | 30 | COc1ccc2c3c(c4cc(OC)c(OC)cc4c2c1)CN1CCC[C@H]1[C@H]3O | –
2 | 300 | 3700 | COc1ccc2c3c(c4cc(OC)c(OC)cc4c2c1)CN1CCC[C@@H]1[C@@H]3O | –
3 | 60 | 90 | COc1ccc2c3c(c4cc(OC)c(OC)cc4c2c1)CN1CCC[C@H]1C3 | –
4 | 50 | 50 | COc1ccc2c3c(c4cc(OC)c(OC)cc4c2c1)[C@H](NC(C)=O)[C@@H]1CCCN1C3 | –
5 | 300 | 700 | COc1ccc2c3c(c4cc(OC)c(OC)cc4c2c1)CN1CCC[C@@H]1C3 | –
6 | 100 | 40 | COc1cc2c3c(c4ccc(O)cc4c2cc1OC)CN1CCC[C@H]1C3 | inhibition at 1 µM (A549 [3]): 85.9%; inhibition at 1 µM (HL-60 [4]): 85.8%; inhibition at 0.01 µM (A549 [5]): 21.9%; inhibition at 0.01 µM (HL-60 [6]): 37.4%; inhibition at 0.1 µM (HL-60 [7]): 76.1%; inhibition at 0.1 µM (A549 [8]): 71.3%
7 | – | 1290 | COc1cc2c3c(c4cc(OC)c(OC)cc4c2cc1OC)[C@@H](O)[C@H]1CCCN1C3 | inhibition at 1 µM (A549 [3]): 68.9%; inhibition at 1 µM (HL-60 [4]): 76%; inhibition at 0.01 µM (A549 [5]): 12.3%; inhibition at 0.01 µM (HL-60 [6]): 12.7%; inhibition at 0.1 µM (HL-60 [7]): 37.1%; inhibition at 0.1 µM (A549 [8]): 31.3%
8 | – | – | COc1cc2c3c(c4cc(OC)c(OC)cc4c2cc1OC)[C@H](O)[C@H]1CCCN1C3 | inhibition at 1 µM (A549 [3]): 17.9%; inhibition at 1 µM (HL-60 [4]): 27%; inhibition at 0.01 µM (A549 [5]): 5%; inhibition at 0.01 µM (HL-60 [6]): 12.1%; inhibition at 0.1 µM (HL-60 [7]): 16.1%; inhibition at 0.1 µM (A549 [8]): 5.6%
9 | 300 | 1100 | COc1cc2c3c(c4cc(OC)c(OC)cc4c2cc1OC)[C@H](N)[C@@H]1CCCN1C3 | –
10 | 1600 | 400 | COc1ccc2c3c(c4cc(OC)c(OC)cc4c2c1)[C@H](N)[C@@H]1CCCN1C3 | –
11 | 50 | 100 | COc1ccc2c3c(c4cc(OC)c(OC)cc4c2c1)CN1CCC[C@H]1[C@H]3N | –
12 | > 10000 | > 10000 | COc1cc2c3c(c4cc(OC)c(OC)cc4c2cc1OC)[C@H](NC(C)=O)[C@@H]1CCCN1C3 | –
13 | 1200 | 1500 | COc1ccc2c3c(c4cc(OC)c(OC)cc4c2c1)CN1CCC[C@H]1[C@H]3NC(C)=O | –
14 | > 10000 | > 10000 | COc1cc2c3c(c4cc(OC)c(OC)cc4c2cc1OC)[C@H](NC(=O)C(C)(C)C)[C@@H]1CCCN1C3 | –
15 | > 10000 | > 10000 | COc1ccc2c3c(c4cc(OC)c(OC)cc4c2c1)[C@H](NC(=O)C(C)(C)C)[C@@H]1CCCN1C3 | –
16 | > 10000 | > 10000 | COc1ccc2c3c(c4cc(OC)c(OC)cc4c2c1)CN1CCC[C@H]1[C@H]3NC(=O)C(C)(C)C | –
17 | < 1 | 60 | COc1cc2c3c(c4cc(OC)c(OC)cc4c2cc1OC)CN1CCCC[C@H]1C3 | –
18 | < 1 | < 1 | COc1cc2c3c(c4cc(OC)c(OC)cc4c2cc1OC)CN1CCCC[C@@H]1C3 | –
19 | – | – | COc1ccc2c3c(c4cc(OC)c(OC)cc4c2c1)C[C@@H]1CCCCN1C3 | GI50 (HL-60 [1]): < 1 nM; GI50 (A549 [2]): < 1 nM
20 | 600 | 700 | COc1ccc2c3c(c4cc(OC)c(OC)cc4c2c1)CN1CCCC[C@H]1C3 | –

Row | Structure (SMILES) | GI50 (HL-60 [1]; Homo sapiens, HL-60, 72 h) [nM] | GI50 (A549 [2]; Homo sapiens, A549, 72 h) [nM] | other results
21 | COc1ccc2c3c(c4cc(OC)c(OC)cc4c2c1)[C@H](O)[C@@H]1CCCN1C3 | > 10000 | > 10000 | –
22 | COc1ccc2c3c(c4cc(OC)c(OC)cc4c2c1)[C@@H](O)[C@H]1CCCN1C3 | > 10000 | > 10000 | –

Reference: ChEMBL document CHEMBL1955742, “Synthesis and SAR studies of phenanthroindolizidine and phenanthroquinolizidine alkaloids as potent anti-tumor agents” (2012)
